Assay results reported in ChEMBL document CHEMBL3352689 (J Med Chem, 2014).

Assays:
Rattus norvegicus [1] = assay: Toxicity in rat at 200 mg/kg/day; assay type: organism-based; conditions: in vivo
[2] = Cmax in rabbit at 10 mg/kg, po; assay type: ADME, organism-based, Oryctolagus cuniculus; design: dose 10 mg/kg, route oral; conditions: in vivo
Outline: (§1)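 Three male animals per species. The sodium salt was given as a single oral dose in 0.5% methyl cellulose. Plasma Tmax, Cmax, AUC and oral bioavailability were derived.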

[3] = AUC in rat at 10 mg/kg, po; assay type: ADME, organism-based; design: dose 10 mg/kg, route oral; conditions: plasma; outline: as §1
Liver microsome = assay: Metabolic stability in human liver microsomes; assay type: ADME
Outline: (§2)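 The free acid was incubated with hepatic microsomes of each species. Stability is reported as clearance in μL/min/mg microsomal protein.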

[4] = Tmax in rat at 10 mg/kg, po; assay type: ADME, organism-based; design: dose 10 mg/kg, route oral; conditions: in vivo; outline: as §1
Macaca fascicularis [5] = assay: Cmax in monkey at 1 mg/kg, po; conditions: cynomolgus monkey, in vivo
Oryctolagus cuniculus = assay: Oral bioavailability in rabbit assessed as 4-[2-({6-Fluoro-2-[({[3-(methyloxy)phenyl]methyl}amino)-carbonyl]-4-oxo-3,4-dihydroquinazolin-5-yl}oxy)ethyl]-benzoic acid at 1 mg/kg; assay type: ADME, organism-based; conditions: in vivo
Outline: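 Rabbits, three males, received the free-acid form orally in 0.5% methyl cellulose at 1 mg/kg. Oral bioavailability was calculated.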

[6] = Tmax in rabbit at 10 mg/kg, po; assay type: ADME, organism-based, Oryctolagus cuniculus; design: dose 10 mg/kg, route oral; conditions: in vivo; outline: as §1
Macaca fascicularis [7] = assay: Oral bioavailability in monkey at 1 mg/kg; conditions: cynomolgus monkey, in vivo
[8] = Metabolic stability in cynomolgus monkey liver microsomes
[9] = Oral bioavailability in rat at 10 mg/kg; assay type: ADME, organism-based; conditions: in vivo; outline: as §1
Macaca fascicularis [10] = assay: Volume of distribution at steady state in monkey at 1 mg/kg, iv; conditions: cynomolgus monkey, in vivo, read-out: Vdss
[11] = Total clearance in rat at 1 mg/kg, iv; assay type: ADME, organism-based; design: dose 1 mg/kg, route intravenous; conditions: in vivo
Outline: (§3)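 Three male animals per species. Dosing was intravenous, with the compound in DMA/PEG400 or DMSO. Steady-state volume of distribution and total body clearance were derived from plasma levels.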

Canis familiaris = assay: Oral bioavailability in dog assessed as 4-[2-({6-Fluoro-2-[({[3-(methyloxy)phenyl]methyl}amino)-carbonyl]-4-oxo-3,4-dihydroquinazolin-5-yl}oxy)ethyl]-benzoic acid at 3 mg/kg; assay type: ADME, organism-based, Canis lupus familiaris; conditions: in vivo
Outline: (§4)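 The free-acid form was dosed orally in 0.5% methyl cellulose at 3 mg/kg to three male animals. Oral bioavailability was calculated.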

Macaca fascicularis [12] = assay: AUC in monkey at 1 mg/kg, po; conditions: cynomolgus monkey, plasma
[13] = Total clearance in rabbit at 0.1 mg/kg, iv; conditions: in vivo
[14] = Metabolic stability in rabbit liver microsomes; assay type: ADME, Oryctolagus cuniculus; outline: as §2
Liver = assay: Metabolic stability in guinea pig liver microsomes; assay type: ADME, Cavia porcellus; outline: as §2
[15] = Total clearance in dog at 1 mg/kg, iv; assay type: ADME, organism-based, Canis lupus familiaris; design: dose 1 mg/kg, route intravenous; conditions: in vivo; outline: as §3
[16] = Cmax in dog at 10 mg/kg, po; assay type: ADME, organism-based, Canis lupus familiaris; design: dose 10 mg/kg, route oral; conditions: in vivo; outline: as §1
Macaca fascicularis [17] = assay: Tmax in monkey at 1 mg/kg, po; conditions: cynomolgus monkey, in vivo
[18] = Total clearance in guinea pig at 1 mg/kg, iv; assay type: ADME, organism-based, Cavia porcellus; design: dose 1 mg/kg, route intravenous; conditions: in vivo; outline: as §3
Rattus norvegicus [19] = assay: Oral bioavailability in rat assessed as 4-[2-({6-Fluoro-2-[({[3-(methyloxy)phenyl]methyl}amino)-carbonyl]-4-oxo-3,4-dihydroquinazolin-5-yl}oxy)ethyl]-benzoic acid at 3 mg/kg; assay type: ADME, organism-based; conditions: in vivo; outline: as §4
[20] = Volume of distribution at steady state in rat at 1 mg/kg, iv; assay type: ADME, organism-based; design: dose 1 mg/kg, route intravenous; conditions: in vivo, read-out: Vdss; outline: as §3
[21] = AUC in guinea pig at 3 mg/kg, po; assay type: ADME, organism-based, Cavia porcellus; design: dose 3 mg/kg, route oral; conditions: plasma; outline: as §1
[22] = Volume of distribution at steady state in rabbit at 0.1 mg/kg, iv; conditions: in vivo, read-out: Vdss
Macaca fascicularis [23] = assay: Total clearance in monkey at 1 mg/kg, iv; conditions: cynomolgus monkey, in vivo
[24] = Cmax in rat at 10 mg/kg, po; assay type: ADME, organism-based; design: dose 10 mg/kg, route oral; conditions: in vivo; outline: as §1
Macaca fascicularis [25] = assay: Oral bioavailability in monkey assessed as 4-[2-({6-Fluoro-2-[({[3-(methyloxy)phenyl]methyl}amino)-carbonyl]-4-oxo-3,4-dihydroquinazolin-5-yl}oxy)ethyl]-benzoic acid at 3 mg/kg; conditions: cynomolgus monkey, in vivo
[26] = Oral bioavailability in dog at 10 mg/kg; assay type: ADME, organism-based, Canis lupus familiaris; conditions: in vivo; outline: as §1
[27] = Volume of distribution at steady state in guinea pig at 1 mg/kg, iv; assay type: ADME, organism-based, Cavia porcellus; design: dose 1 mg/kg, route intravenous; conditions: in vivo, read-out: Vdss; outline: as §3
[28] = AUC in rabbit at 10 mg/kg, po; assay type: ADME, organism-based, Oryctolagus cuniculus; design: dose 10 mg/kg, route oral; conditions: plasma; outline: as §1
[29] = AUC in dog at 10 mg/kg, po; assay type: ADME, organism-based, Canis lupus familiaris; design: dose 10 mg/kg, route oral; conditions: plasma; outline: as §1
[30] = Cmax in guinea pig at 3 mg/kg, po; assay type: ADME, organism-based, Cavia porcellus; design: dose 3 mg/kg, route oral; conditions: in vivo; outline: as §1
[31] = Volume of distribution at steady state in dog at 1 mg/kg, iv; assay type: ADME, organism-based, Canis lupus familiaris; design: dose 1 mg/kg, route intravenous; conditions: in vivo, read-out: Vdss; outline: as §3
[32] = Tmax in dog at 10 mg/kg, po; assay type: ADME, organism-based, Canis lupus familiaris; design: dose 10 mg/kg, route oral; conditions: in vivo; outline: as §1
[33] = Oral bioavailability in guinea pig at 3 mg/kg; assay type: ADME, organism-based, Cavia porcellus; conditions: in vivo; outline: as §1
Cavia porcellus = assay: Oral bioavailability in guinea pig assessed as 4-[2-({6-Fluoro-2-[({[3-(methyloxy)phenyl]methyl}amino)-carbonyl]-4-oxo-3,4-dihydroquinazolin-5-yl}oxy)ethyl]-benzoic acid at 3 mg/kg; assay type: ADME, organism-based; conditions: in vivo; outline: as §4
[34] = Tmax in guinea pig at 3 mg/kg, po; assay type: ADME, organism-based, Cavia porcellus; design: dose 3 mg/kg, route oral; conditions: in vivo; outline: as §1
[35] = Oral bioavailability in rabbit at 10 mg/kg; assay type: ADME, organism-based, Oryctolagus cuniculus; conditions: in vivo; outline: as §1

- Cmax [2]: 2290 ng/mL
- AUC [3]: 1600 ng·h/mL
- Stability (Liver microsome): 3 µL/min/mg
- Tmax [4]: 0.25 h
- Cmax (Macaca fascicularis [5]): 45 ng/mL
- F (Oryctolagus cuniculus): 11%
- Tmax [6]: 1.8 h
- bioavailability (Macaca fascicularis [7]): 45%
- Stability [8]: 2 µL/min/mg
- bioavailability [9]: 23%
- Vd (Macaca fascicularis [10]): 7.03 L/kg
- clearance [11]: 34.6 mL/min/kg
- F (Canis familiaris): 3%
- AUC (Macaca fascicularis [12]): 456 ng·h/mL
- clearance [13]: 3.7 mL/min/kg
- Stability [14]: 3 µL/min/mg
- Stability (Liver): 1 µL/min/mg
- clearance [15]: 3.08 mL/min/kg
- Cmax [16]: 3870 ng/mL
- Tmax (Macaca fascicularis [17]): 2.8 h
- clearance [18]: 26.9 mL/min/kg
- F (Rattus norvegicus [19]): 4.9%
- Vd [20]: 0.995 L/kg
- AUC [21]: 1410 ng·h/mL
- Vd [22]: 1.14 L/kg
- clearance (Macaca fascicularis [23]): 20.9 mL/min/kg
- Cmax [24]: 439 ng/mL
- F (Macaca fascicularis [25]): 1.5%
- bioavailability [26]: 58%
- Vd [27]: 5.39 L/kg
- AUC [28]: 15700 ng·h/mL
- AUC [29]: 31800 ng·h/mL
- Cmax [30]: 439 ng/mL
- Vd [31]: 0.731 L/kg
- Tmax [32]: 1.7 h
- bioavailability [33]: 74%
- F (Cavia porcellus): 6.3%
- Tmax [34]: 0.5 h
- bioavailability [35]: 35%
Compound: COc1cccc(CNC(=O)c2nc3ccc(F)c(OCCc4ccc(C(=O)[O-])cc4)c3c(=O)[nH]2)c1.[Na+]
- Activity (Rattus norvegicus [1]): Non-toxic
